KCNK9 block: human KCNK9 channel inhibition | AID 488922 | 310,000 compounds, 1.2% hits | HEK293 KCNK9, FluxOR thallium flux fluorescence; hits give low values | B-score at 10 µM | Q9NPC2;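 active means ratio B-score over 3 SD below the library mean, with starting fluorescence within 5 SD of its mean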;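 further: negative B-score means less thallium flux so channel inhibition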
KCNK3 block: human KCNK3 channel inhibition, primary screen | B-score at 10 µM | 340,000 compounds, 0.84% hits | CHO-KCNK3 thallium flux, FluxOR fluorescence; hits give low values | O14649;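 active means B-score under library mean minus 4 SD, starting fluorescence ratio at most library mean plus 5 SD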;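 further: more negative B-score means stronger inhibition of thallium flux through KCNK3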
KCNQ1 block: inhibitors of human KCNQ1 potassium channel; P51787; CHO-K1 KCNQ1, FluxOR thallium flux fluorescence; hits give high values; B-score at 10 µM; 310,000 compounds, 1.3% hits;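 active means compounds whose thallium flux B-score, printed positive for inhibition, exceeds three library SD while starting fluorescence stays within three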;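 further: channel opened by potassium depolarization with thallium stimulus after 20 min compound exposure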
Kir21 block: Kir2.1 (mouse) channel inhibition; 310,000 compounds, 0.85% hits; P35561; HEK293-Kir2.1, FluxOR thallium flux fluorescence; hits give low values; B-score at 10 µM;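 active means fluorescence ratio B-score at or below minus 3 SD of library scores, with starting-brightness B-score within 2 SD, cut at about -4.2 in these data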;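 further: channel flux triggered by added potassium and thallium sulfate stimulus; B-score of peak minus minimum fluorescence over baseline after thallium stimulus; more negative B-score means stronger Kir2.1 block with less thallium influx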
KCNQ1 pot: potentiators or activators of human KCNQ1 potassium channel; 310,000 compounds, 0.35% hits; B-score at 10 µM; CHO-K1 KCNQ1, thallium flux FluxOR fluorescence; hits give high values; P51787;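 active means fluorescence ratio B-score, a plate-corrected score, at least three library SD, with initial intensity B-score within 5 SD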
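System: CHO-K1 cells stably expressing KCNQ1 / Medium: assay buffer for compound exposure, DMSO matched across wells / Reagent: thallium- and potassium-containing depolarizing buffer / Compound: one concentration, matched DMSO / Incubation: 20 min compound pretreatment at room temperature / Measured by: kinetic FluxOR fluorescence, 10 s baseline plus 110 s post-stimulus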
hERG protect: shields human hERG channel from block by proarrhythmic agents; CHO-hERG, FluxOR thallium flux, dofetilide IC70 present; activation (rescue from dofetilide block), less the hit threshold, % at 10 µM; 310,000 compounds, 0.51% hits;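 active means activation above the mean of controls blocked by dofetilide plus 5 SD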;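 further: thallium influx through hERG after potassium depolarization seen as dye fluorescence rise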
KCNQ1 block val: reconfirmed blocker of the human KCNQ1 potassium channel. shares compounds with KCNQ1 block. KCNQ1 cell line, FluxOR thallium flux fluorescence. inhibition, % at 10 µM. 1,600 compounds, 93% hits. AID 588353;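 active means primary screen active, with duplicate mean exceeding buffer control mean plus 3 SD of buffer wells, cut at about 28% in these data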;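 further: 0% = buffer control ratio and 100% = XE991 inhibitor control ratio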
CHO Tl flux: counter-screen for KCNQ1 inhibitors: effect in parental CHO cells; shares compounds with KCNQ1 block; parental CHO-K1, FluxOR thallium flux fluorescence ratio; hits give low values; zero means no signal rise above baseline; fluorescence ratio (Tl flux) at 10 µM; 1,600 compounds, 21% hits; AID 588366;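 active means mean of duplicate thallium-flux fluorescence ratios in parental host cells more than 5 SD below the buffer control mean, cut at about 0.38 in these data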;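 further: ratio is peak minus minimum fluorescence divided by baseline fluorescence; actives read low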
KCNQ1 ephys val: blocks human KCNQ1 current in automated patch clamp; 490 compounds, 20% hits; calls only at 10 µM; KCNQ1-CHO cells; shares compounds with KCNQ1 block; AID 624120;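 active means KCNQ1 current drop exceeding 3 SD of negative control wells, seen in both duplicate runs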;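 further: steady state current during a 2 s step from -80 to +40 mV; negative values mean current inhibition and positive values mean potentiation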
KCNQ2 inh: rat KCNQ2 inhibition in KCNQ1 inhibitor specificity screen | inhibition, % at 10 µM | 1,600 compounds, 71% hits | KCNQ2 cells, FluxOR thallium flux fluorescence | shares compounds with KCNQ1 block;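 active means mean percent inhibition of the KCNQ2 thallium signal more than 5 SD above the buffer-only control wells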;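 further: KCNQ2 expressed in CHO cells; 0% = buffer control wells and 100% = XE-991 inhibitor control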
KCNQ1-KCNE1 inh: KCNQ1 inhibitor that also blocks human KCNQ1/KCNE1 channel; 1,600 compounds, 77% hits; inhibition, % at 10 µM; KCNQ1/KCNE1 cells, FluxOR thallium flux fluorescence; shares compounds with KCNQ1 block;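 active means mean percent inhibition of duplicate wells above the buffer-only control mean plus 3 SD of those controls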;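 further: 0% = buffer only wells and 100% = XE-991 inhibitor control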
* = called active by the depositor; i = inactive; · = no result shown; + = active, no number. A selection: hits, their analogues and other compounds. The true share with any hit is near 3.7%.

SMILES	KCNK9 block	KCNK3 block	KCNQ1 block	Kir21 block	KCNQ1 pot	hERG protect	KCNQ1 block val	CHO Tl flux	KCNQ2 inh	KCNQ1-KCNE1 inh	others
COc1cc(-c2cc(N)n(S(=O)(=O)c3ccc(F)cc3)n2)cc(OC)c1OC	i	i	i	-0.13	i	-16.8	·	·	·	·
O=C(Nc1ccccc1)Nc1ccc(Cl)c(S(=O)(=O)N2CCOCC2)c1	i	i	11*	-0.06	i	-19.5	0.0	0.562	i	i
O=C(NC1CCCCC1)C(c1ccco1)N(C(=O)C(F)(F)F)C1CC1 (centres undefined)	i	i	6*	0	i	-9.3	73.5*	0.466	i	100.5%*
CCOc1cccc(CNc2ccc(O)cc2)c1OCc1ccc(Cl)cc1Cl	i	i	i	-0.05	i	-1.9	·	·	·	·
CCOc1ccc(N=C(C)c2ccccc2O)cc1	i	i	i	0	i	-0.8	·	·	·	·
O=C(Nc1ccccc1)c1nc[nH]c1C(=O)N1CCN(c2ccccc2)CC1	·	i	·	·	·	·	·	·	·	·
CCc1cc(=O)oc2cc(C)cc(OCC(=O)NC3CCN(Cc4ccccc4)CC3)c12	i	i	i	-1.45	i	-8.8	·	·	·	·
COCCNCCCOc1ccc(C(C)(C)c2ccccc2)cc1	i	i	i	-3.23	i	-5.9	·	·	·	·
COc1cccc(/C=N/N2C(=O)CSC2=S)c1O	i	i	i	0.43	i	-6.9	·	·	·	·
C=C(C)c1cccc(C(C)(C)NC(=O)Nc2ccc(OC)nc2)c1	i	i	i	0.04	i	-3.0	·	·	·	·
CCc1ccc(N2CC(C(=O)OCC(=O)N(CC)c3c(N)n(Cc4ccccc4)c(=O)[nH]c3=O)CC2=O)cc1 (centres undefined)	·	i	·	·	·	·	·	·	·	·
CSc1ccccc1NC(=O)CSc1nnc(CNC(=O)c2ccccc2F)n1C	i	i	i	-1.32	i	-2.2	·	·	·	·
CC1=CC(C)(C)N(C(=O)CCl)c2cc(C)ccc21	i	i	i	-2.72	i	-18.9	·	·	·	·
C=CCSc1nc(N)c(C(=O)Nc2ccccc2)cc1C#N	i	i	i	0.29	i	-7.9	·	·	·	·
O=C(O)Cn1cc(C(=O)c2cccs2)c2ccccc21	i	i	i	2.55	i	-9.1	·	·	·	·
CCOC(=O)c1ccc(N2CCN(c3ccccc3F)CC2)c(NC(=O)Nc2ccccc2)c1	i	i	6*	0.07	i	-18.8	118.5*	0.362*	118.3%*	138.0%*
COc1cccc(NC(=O)COc2cc(O)c3c(c2)OC(C)(C)CC3=O)c1	i	i	7*	0.82	i	-13.4	49.0*	0.443	78.3%*	69.5%*
Cc1oc2ccc(OCc3ccc(Br)cc3)cc2c1C(=O)O	i	i	i	-0.04	i	-5.8	·	·	·	·
O=C(CCc1nc(-c2ccc(Cl)cc2)no1)NC1CCCCC1	i	i	i	1.12	i	-9.6	·	·	·	·
COc1cc(/C=C/c2nc(-c3ccccc3O)n[nH]2)cc(OC)c1OC	i	i	6*	1.03	i	-33.7	116.0*	0.381	113.0%*	190.0%*
O=C(CNCCC1=CCCCC1)Nc1ccccc1N1CCCCC1	i	i	8*	0.8	i	-18.7	132.0*	0.371*	110.3%*	179.0%*
CCN1C(=O)C(CC(=O)Nc2ccc(Br)cc2)N(CCCc2ccccc2)C1=S (centres undefined)	i	i	8*	-0.01	i	-13.9	140.0*	0.334*	114.7%*	196.0%*
NC(=O)CSc1nc(C23CC4CC(CC(C4)C2)C3)nc2ccccc12	i	i	6*	-1.38	i	-16.8	91.0*	0.385	i	94.0%*	KCNQ1 ephys val=i
O=C1C=C(c2ccc3c(c2)oc2ccccc23)C[C@@H](c2ccc(Cl)cc2)C1	·	i	·	·	·	·	·	·	·	·
O=S(=O)(c1ccc(S(=O)(=O)N(Cc2ccc(F)cc2)C2CCCC2)cc1)N1CCCC1	i	i	6*	-2.01	i	-8.7	57.0*	0.499	i	94.5%*
SMILES	KCNK9 block	KCNK3 block	KCNQ1 block	Kir21 block	KCNQ1 pot	hERG protect	KCNQ1 block val	CHO Tl flux	KCNQ2 inh	KCNQ1-KCNE1 inh	others
N#Cc1nc(-c2ccccc2)oc1NCc1ccco1	i	i	i	1.92	i	-5.0	·	·	·	·
O=C(OCCN1C(=O)c2cccc3c(N4CCOCC4)ccc(c23)C1=O)c1ccc(Cl)cc1	i	i	10*	-2.4	i	-18.6	+	0.0875*	i	i
CCN(CC1COc2ccccc2O1)C(=O)c1ccc(Cl)c(S(=O)(=O)N2CC(C)OC(C)C2)c1 (centres undefined)	i	i	i	0.66	i	-14.8	·	·	·	·
O=C(c1cc(COc2cccc3cnccc23)on1)N1CCCC(CCCO)C1 (centres undefined)	i	i	14*	2.33	i	-24.1	108.5*	0.466	92.3%*	44.5%*	KCNQ1 ephys val=i
COc1cc(OC)c2c(-c3ccccc3)cc(=O)oc2c1C(CCN1CCN(c2ccccc2)CC1)c1ccc(N(C)C)cc1 (centres undefined)	i	i	i	-0.45	i	-13.8	·	·	·	·
COc1ccc(S(=O)(=O)N2CCN(c3c(C)cccc3C)CC2)cc1OC	i	i	8*	1.32	i	-11.2	99.0*	0.363*	110.0%*	92.5%*
Cn1c(CCNC(=O)c2ccccc2F)nnc1SCC(=O)Nc1nncs1	i	i	i	-0.25	i	-6.5	·	·	·	·
COc1ccc(C(=O)OCC(=O)Nc2ccc3c(c2)OCO3)cc1S(=O)(=O)N1CCOCC1	·	i	·	·	·	·	·	·	·	·
CN(C)c1nc(Nc2ccccc2)nc(N(C)C)n1	i	i	i	1.1	i	-11.4	·	·	·	·
COc1ccc(N=c2cc(-c3ccc(OC)cc3)oc3ccccc23)cc1	i	i	12*	-3.8	i	-11.2	147.0*	0.364*	i	+
COc1ccc(-c2csc3ncnc(N4CCN(S(=O)(=O)c5ccc(C(C)=O)cc5)CC4)c23)cc1	i	i	8*	-0.08	i	-11.7	67.0*	0.437	89.3%*	36.5%*
Cc1ccc(S(=O)(=O)N2CCN(c3ncnc4scc(-c5ccc(F)cc5)c34)CC2)cc1	i	i	8*	-0.67	i	-17.8	71.5*	0.469	81.0%*	i
COC(=O)C1=CN(CCCN2CCCC2=O)C=C(C(=O)OC)C1c1cccs1	i	i	i	-0.63	i	-7.9	·	·	·	·
